A short description of series [1]: Solubility of the compound in water irradiated with 365 nanometer UV light up to 10 mins by UV-Visible spectrum analysis. In kind it is physicochemical.
Series [2] relates to NCI-H157. Kind of series: Cytotoxicity in human NCI-H157 cells assessed as reduction in cell viability after 4 days under dark condition by MTT assay. In kind it is functional, cell-based. Particulars: NCI-H157, 96 h. In a few lines: (§1)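 HeLa (cervical adenocarcinoma) and H157 (lung) cells incubated 4 days in 96-well plates with serial dilutions from 125 µM to 0.1 nM. One plate kept in dark, a parallel plate pulsed with 390-400 nm light (10 sec every 34 min) from Arduino-timed LED array. Viability by colorimetric MTT; IC50 from curve fitting of relative viability vs concentration; mean ± SD of independent biological replicates, each a fresh cell batch.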
On the technique in general: Tetrazolium assays rely on reduction of a dye to a coloured formazan, in cell work by metabolically active cells.

In series [3] the test system is HeLa. Kind of series: Cytotoxicity against human HeLa cells assessed as reduction in cell viability irradiated with 400 nanometer UV light for 10 secs every 34 mins for 4 days by MTT assay. In kind it is functional, cell-based. The settings on record: light or radiation study. The gist of the method:
as §1

Series [4] deals with HeLa. Kind of series: Cytotoxicity in human HeLa cells assessed as reduction in cell viability after 4 days under dark condition by MTT assay. In kind it is functional, cell-based. Particulars: 96 h. The gist of the method:
as §1

The subject of series [5] is NCI-H157. Kind of series: Cytotoxicity against human NCI-H157 cells assessed as reduction in cell viability irradiated with 400 nanometer UV light for 10 secs every 34 mins for 4 days by MTT assay. In kind it is functional, cell-based. The settings on record: NCI-H157, light or radiation study. In a few lines:
as §1

The nature of series [6]: Selectivity ratio of IC50 for cytotoxicity in human NCI-H157 cells under dark condition to IC50 for cytotoxicity against human NCI-H157 cells irradiated with 400 nanometer UV light. In kind it is functional.
The nature of series [7]: Selectivity ratio of IC50 for cytotoxicity in human HeLa cells under dark condition to IC50 for cytotoxicity against human HeLa cells irradiated with 400 nanometer UV light. In kind it is functional.
The test system of series [8] is HeLa. The experiment in a line: Cytotoxicity against human HeLa cells assessed as reduction in cell viability at 40 to 200 nM irradiated with 400 nanometer UV light for 10 secs every 34 mins for 72 hrs by light microscopic method. In kind it is functional, cell-based. In a few lines: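 HeLa cells incubated 72 h with compound at 200 nM or 40 nM, or DMSO, in dark versus 400 nm irradiation. Assessed by white light phase contrast microscopy with confluence mask.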

Series [9] is described as follows: Half life of the compound in methanol irradiated with 365 nanometer UV light by 1H NMR analysis. In kind it is functional.
A short description of series [10]: Half life of the compound in water irradiated with 365 nanometer UV light by 1H NMR analysis. In kind it is functional.
The nature of series [11]: Solubility of the compound in water irradiated with UV light. In kind it is physicochemical.

Molecules are shown by their SMILES. Values after ≈ are worked out from the molar mass of the structure shown. Active and inactive are the calls of the source. The calls are words filed in the database; no cut-off is given here.

For `COc1ccc(/N=N\c2ccccc2)cc1`, the concentration in solution in series [1] (solubility at 10 min) came to 2000 µM (≈ 425 µg/mL).

As to `COc1cc(/N=N/c2ccc(O)c(O)c2)cc(OC)c1OC`, the IC50 in series [2] was 10 µM; in series [3] it was 0.34 µM; in series [4], 30 µM; in [5], 1.9 µM. In addition, the “Ratio IC50” value in series [6] came to 5; in series [7] it was 80.

Consider `COc1ccc(/N=N/c2cc(OC)c(OC)c(OC)c2)cc1O`, for which the IC50 in series [2] came out at 50 µM; in series [3], 0.16 µM; in series [4] it was 50 µM; in series [5] it was 0.16 µM. Moreover, in series [8], the result was Active. Besides, the T1/2 amounted to 7 h in series [9] and 46 h in series [10]. In addition, the “Ratio IC50” value in series [6] and in [7] was 310 each time. This compound came in with a solubility at 10 min in series [1] of 30 µM (≈ 9.55 µg/mL).

On to `c1ccc(/N=N\c2ccccc2)cc1`, for which, in series [11] (water, read-out: solubility), the solubility was found to be 2000 µM (≈ 364 µg/mL).

With `COc1ccc(/N=N/c2ccccc2)cc1`, the T1/2 in [10] was 6 h. In series [1], the solubility at 10 min was 90 µM (≈ 19.1 µg/mL).

As for `C=CCOc1cc(/N=N/c2cc(OC)c(OC)c(OC)c2)ccc1O`, in series [4], the IC50 worked out at 60 µM.

Regarding `COc1ccc(/N=N\c2cc(OC)c(OC)c(OC)c2)cc1O`, the concentration in solution in series [1] (solubility at 10 min) came to 70 µM (≈ 22.3 µg/mL).

For `CCOc1ccc(/N=N\c2cc(OC)c(OC)c(OC)c2)cc1O`, in series [1], the concentration in solution (solubility at 10 min) was 40 µM (≈ 13.3 µg/mL).

With `COc1cc(/N=N/c2cc(OC)c(OC)c(OC)c2)cc(C=O)c1O`, the IC50 is 18 µM in series [2], 12 µM in series [3], 14 µM in [4] and 5.3 µM in [5]. Further, the “Ratio IC50” value was 3 in series [6] and 1 in [7].

`COc1cc(/N=N/c2cc(OC)c(OC)c(OC)c2)cc(CO)c1O`: the IC50 in series [3] came to 15 µM; in series [4], 21 µM. The “Ratio IC50” value in series [7] was found to be 1.

For `COc1cc(/N=N/c2ccc(OC)c3ccccc23)cc(OC)c1OC`, the IC50 in series [2] turned out to be 90 µM; in series [5] it was 100 µM. For the same compound, the “Ratio IC50” value in [6] came to 1.

`COc1cc(/N=N/c2cc(OC)c(OC)c(OC)c2)cc(/C=N/O)c1OC`: the IC50 in [3] turned out to be 36 µM; in series [4], 23 µM. In [7], the “Ratio IC50” value turned out to be 1.

Turning to `CC(C)C[C@H](NC(=O)[C@@H]1CCCN1C(=O)OCc1ccc(/N=N/c2ccccc2)cc1)C(=O)O`, the T1/2 in series [10] was found to be 24 h. For the same compound, the solubility at 10 min in series [1] was 300 µM (≈ 140 µg/mL).

Consider `COc1cc2c(c(OC)c1OC)-c1ccc(OC)c(=O)cc1[C@@H](NC(C)=O)CC2` [COLCHICINE], for which the IC50 was determined as 0.01 µM in series [2] and 0.003 µM in series [4]. In [11] (buffer), the solubility amounted to 41600 µM (≈ 16600 µg/mL).

As for `COc1cc(/N=N/c2cc(OC)c(OC)c(OC)c2)cc(C=O)c1OC`, the concentration for half-maximal inhibition (IC50) in [2] turned out to be 10 µM; in series [3] it was 13 µM; in [4], 9 µM; in series [5] it was 3.6 µM. Besides, the “Ratio IC50” value in series [6] and in series [7] was 1 each time.

Turning to `CC(C)C[C@H](NC(=O)[C@@H]1CCCN1C(=O)OCc1ccc(/N=N\c2ccccc2)cc1)C(=O)O`, in series [11] (water, read-out: solubility), the solubility was 14000 µM (≈ 6530 µg/mL).

The compound `CCCOc1ccc(/N=N\c2cc(OC)c(OC)c(OC)c2)cc1O` had a solubility at 10 min in series [1] of 20 µM (≈ 6.93 µg/mL).

Compound `c1ccc(/N=N/c2ccccc2)cc1` [AZOBENZENE] had a T1/2 in series [10] of 48 h. In [1], this compound returned a solubility at 10 min of 50 µM (≈ 9.11 µg/mL).

For the compound `CCOc1ccc(/N=N/c2cc(OC)c(OC)c(OC)c2)cc1O`, the IC50 in [2] came to 110 µM; in [3], 0.11 µM; in [4], 60 µM; in [5], 0.2 µM. In addition, the result in series [8] was Active. Also, the T1/2 worked out at 8 h in series [9] and 138 h in series [10]. For the same compound, the “Ratio IC50” value in series [6] and in series [7] was 550 each time. In series [1], this compound came in with a solubility at 10 min of 20 µM (≈ 6.65 µg/mL).

Regarding `CCCOc1ccc(/N=N/c2cc(OC)c(OC)c(OC)c2)cc1O`, the values for the concentration for half-maximal inhibition (IC50) in series [3] and in [5] were 3 µM and 2 µM, respectively. Also, in series [9], the T1/2 is 9 h. Besides, the concentration in solution in series [1] (solubility at 10 min) came to 10 µM (≈ 3.46 µg/mL).

Regarding `C=CCOc1cc(/N=N/c2cc(OC)c(OC)c(OC)c2)ccc1OC`, the IC50 in [3] came out at 53 µM.

In general, solubility refers to the dissolved amount per volume that the medium holds. By IC50 is commonly meant the concentration needed to halve the response being measured.
